The record followed here is ChEMBL document CHEMBL3526018, “Metabolites of PPI-2458, a selective, irreversible inhibitor of methionine aminopeptidase-2: structure determination and in vivo activity” (Drug Metab Dispos, 2013).

The structures appear in SMILES notation. Calls of active or inactive are those of the source. No cut-off for these calls is given here.

The target in series [1] is Methionine aminopeptidase 2 (Homo sapiens) (UniProt P50579). Description: Inhibition of human MetAP2 assessed as remaining enzyme activity after 1 hr. In a few lines:
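The hMetAP2 assay follows the fraction of active enzyme remaining during an 8 h incubation with inhibitor, relative to an enzyme-only control.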

The nature of series [2]: Cmax in non-Hodgkin lymphoma patient at 15 mg, po alternate days for 21 days. Type of series: ADME, organism-based. Also on record: dose 15 mg, route oral. The conditions noted are these: human, in vivo. The essentials: (§1)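 Oral PPI-2458 given every other day to lymphoma patients. Plasma sampled pre-dose and at 15 min, 30 min, 1, 2, 3, 4, 6, 8, 24 and 48 h after the first dose. Parent and metabolites were measured by LC-MS/MS after protein precipitation, evaporation and reconstitution. CL/F was computed only for parent and summed analytes. For metabolites, t1/2 is an apparent first-phase value.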

The nature of series [3]: AUC (0 to t hrs) in non-Hodgkin lymphoma patient at 15 mg, po alternate days for 21 days. The format is ADME, organism-based. The conditions noted are these: human, in vivo. In a few lines: as §1
The nature of series [4]: Apparent oral clearance in non-Hodgkin lymphoma patient at 15 mg, po alternate days for 21 days. To be noted: human, in vivo. Type of series: ADME, organism-based. The essentials: as §1
Series [5] deals with Liver microsome. Description: Metabolic stability in human liver microsomes assessed as retention time of ((3R,4S,5S,6R)-4-((2R,3R)-3-(((R)-3,3-dimethyloxiran-2-yl)methyl)-2-methyloxiran-2-yl)-5-methoxy-1-oxaspiro[2.5]octan-6-yl ((R)-1-amino-3-methyl-1-oxobutan-2-yl)carbamate) at 5 mM by LC/MS analysis. Type of series: ADME. To be noted: 5000 µM. (In general: Liver microsomes are a subcellular fraction often used to study metabolism.)

Series [6] deals with Liver microsome. Description: Metabolic stability in dog liver microsomes assessed as retention time of ((3R,4S,5S,6R)-4-((2R,3R)-3-(((S)-3,3-dimethyloxiran-2-yl)methyl)-2-methyloxiran-2-yl)-5-methoxy-1-oxaspiro[2.5]octan-6-yl ((R)-1-amino-3-methyl-1-oxobutan-2-yl)carbamate) at 5 mM by LC/MS analysis. Type of series: ADME, Canis lupus familiaris. The conditions noted are these: 5000 µM.

The subject of series [7] is Liver microsome. Kind of series: Metabolic stability in dog liver microsomes assessed as retention time of ((3R,4S,5S,6R)-4-((2R,3R)-3-((E)-4-hydroxy-3-methylbut-2-en-1-yl)-2-methyloxiran-2-yl)-5-methoxy-1-oxaspiro[2.5]octan-6-yl((R)-1-amino-3-methyl-1-oxobutan-2-yl)carbamate) at 5 mM by LC/MS analysis. The conditions noted are these: 5000 µM. The format is ADME, Canis lupus familiaris.

Series [8] can be described thus: Metabolic stability in monkey liver microsomes assessed as retention time of ((3R,4S,5S,6R)-4-((2R,3R)-3-(((S)-3,3-dimethyloxiran-2-yl)methyl)-2-methyloxiran-2-yl)-5-methoxy-1-oxaspiro[2.5]octan-6-yl ((R)-1-amino-3-methyl-1-oxobutan-2-yl)carbamate) at 5 mM by LC/MS analysis. The format is ADME, Macaca mulatta. The conditions noted are these: rhesus monkey, 5000 µM. In a few lines:
(§2)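 Liver microsomes (pooled male/female) in 100 mM KPO4 pH 7.4 with PPI-2458 (5 mM stock), pre-incubated 5 min at 37°C, then 10 mM NADPH added; 20 min at 37°C with shaking. Time-zero and no-NADPH controls. Quenched with CH3CN; supernatant dried and redissolved in water. Analysed by LC-MS, ESI+ full scan 300–800 amu, C18 column, 10→50% B gradient.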

The subject of series [9] is Rattus norvegicus. Kind of series: Inhibition of MetAP2 level in Sprague-Dawley rat liver assessed as free enzyme level at 0.3 mg/kg, po by ELISA. Type of series: functional, organism-based. Also on record: dose 0.3 mg/kg. In a few lines: (§3)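 Male Sprague-Dawley rats (200-225 g, n=3 per group) were dosed once IV at 0.3 mg/kg or PO at 0.3 or 3.0 mg/kg, in 11% HPCD in water. Blood, liver, lung, thymus and pooled non-mesenteric lymph nodes were taken at ~24 h and lysed or homogenized with NP-40. Free MetAP2 was measured by ELISA and expressed as % of vehicle.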

The test system of series [10] is Rattus norvegicus. Kind of series: Inhibition of MetAP2 level in Sprague-Dawley rat thymus assessed as free enzyme level at 0.3 mg/kg, po by ELISA. Also on record: dose 0.3 mg/kg. Type of series: functional, organism-based. In a few lines: as §3
A general note: ELISA stands for enzyme-linked immunosorbent assay.

In a further series the test system is Liver. Kind of series: Metabolic stability in mouse liver microsomes assessed as retention time of ((3R,4S,5S,6R)-5-methoxy-4-((2R,3R)-2-methyl-3-(3-methylbut-2-en-1-yl)oxiran-2-yl)-1-oxaspiro[2.5]octan-6-yl ((R)-1-amino-3-hydroxy-3-methyl-1-oxobutan-2-yl)carbamate) at 5 mM by LC/MS analysis. To be noted: 5000 µM. The format is ADME. In a few lines:
as §2

The test system of series [11] is Liver microsome. Description: Metabolic stability in rat liver microsomes assessed as retention time of ((3R,4S,5S,6R)-4-((2R,3R)-3-(((S)-3,3-dimethyloxiran-2-yl)methyl)-2-methyloxiran-2-yl)-5-methoxy-1-oxaspiro[2.5]octan-6-yl ((R)-1-amino-3-methyl-1-oxobutan-2-yl)carbamate) at 5 mM by LC/MS analysis. Type of series: ADME. To be noted: 5000 µM. In a few lines: as §2

The subject of series [12] is CYP3A4 (Homo sapiens). Description: Activity of human recombinant CYP3A4 assessed as ((3R,4S,5S,6R)-5-methoxy-4-((2R,3R)-2-methyl-3-(3-methylbut-2-en-1-yl)oxiran-2-yl)-1-oxaspiro[2.5]octan-6-yl ((R)-1-amino-3-hydroxy-3-methyl-1-oxobutan-2-yl)carbamate) formation. The conditions noted are these: recombinant enzyme.
Series [13] concerns CYP3A4 (Homo sapiens). Kind of series: Activity of human recombinant CYP3A4 assessed as ((3R,4S,5S,6R)-4-((2R,3R)-3-((E)-4-hydroxy-3-methylbut-2-en-1-yl)-2-methyloxiran-2-yl)-5-methoxy-1-oxaspiro[2.5]octan-6-yl((R)-1-amino-3-methyl-1-oxobutan-2-yl)carbamate) formation. The conditions noted are these: recombinant enzyme.
In series [14] the test system is CYP3A4 (Homo sapiens). Kind of series: Ratio of Vmax to Km for human recombinant CYP3A4 assessed as ((3R,4S,5S,6R)-4-((2R,3R)-3-((E)-4-hydroxy-3-methylbut-2-en-1-yl)-2-methyloxiran-2-yl)-5-methoxy-1-oxaspiro[2.5]octan-6-yl((R)-1-amino-3-methyl-1-oxobutan-2-yl)carbamate) formation. The conditions noted are these: recombinant enzyme.
Series [15] has as its system CYP3A4 (Homo sapiens). Kind of series: Activity of human recombinant CYP3A4 assessed as ((3R,4S,5S,6R)-4-((2R,3R)-3-((E)-4-hydroxy-3-methylbut-2-en-1-yl)-2-methyloxiran-2-yl)-5-methoxy-1-oxaspiro[2.5]octan-6-yl((R)-1-amino-3-methyl-1-oxobutan-2-yl)carbamate) formation per pmol of enzyme.
Another series concerns CYP3A5 (Homo sapiens). Kind of series: Activity of human recombinant CYP3A5 assessed as ((3R,4S,5S,6R)-4-((2R,3R)-3-((E)-4-hydroxy-3-methylbut-2-en-1-yl)-2-methyloxiran-2-yl)-5-methoxy-1-oxaspiro[2.5]octan-6-yl((R)-1-amino-3-methyl-1-oxobutan-2-yl)carbamate) formation per pmol of enzyme.
The subject of series [16] is CYP3A4 (Homo sapiens). Description: Activity of human recombinant CYP3A4 assessed as ((3R,4S,5S,6R)-4-((2R,3R)-3-(((R)-3,3-dimethyloxiran-2-yl)methyl)-2-methyloxiran-2-yl)-5-methoxy-1-oxaspiro[2.5]octan-6-yl ((R)-1-amino-3-methyl-1-oxobutan-2-yl)carbamate) formation per pmol of enzyme.

Sequence of Methionine aminopeptidase 2 (Homo sapiens) (P50579 2-478 limits assumed): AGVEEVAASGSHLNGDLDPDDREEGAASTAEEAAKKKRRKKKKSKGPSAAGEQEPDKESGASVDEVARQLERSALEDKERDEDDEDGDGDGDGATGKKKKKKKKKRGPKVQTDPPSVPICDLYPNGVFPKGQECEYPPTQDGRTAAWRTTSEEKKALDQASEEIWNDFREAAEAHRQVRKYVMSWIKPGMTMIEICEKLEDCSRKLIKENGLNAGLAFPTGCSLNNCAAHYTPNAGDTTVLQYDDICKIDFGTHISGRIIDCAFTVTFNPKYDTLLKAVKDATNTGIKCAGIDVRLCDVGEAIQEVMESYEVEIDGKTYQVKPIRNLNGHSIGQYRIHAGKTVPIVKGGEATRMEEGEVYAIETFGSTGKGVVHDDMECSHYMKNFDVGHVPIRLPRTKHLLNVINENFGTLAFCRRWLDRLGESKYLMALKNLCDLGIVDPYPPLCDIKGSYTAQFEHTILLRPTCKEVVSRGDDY

Consider `CO[C@@H]1[C@H](OC(=O)N[C@@H](C(N)=O)C(C)C)CC[C@]2(CO2)[C@H]1[C@@]1(C)O[C@@H]1CC=C(C)C` [PPI-2458], for which the Activity in series [1] was determined as 12%. Besides, the Cmax – broadly, the peak of the concentration-time curve – in series [2] came out at 55 ng/mL. For the same compound, in series [3], the AUC(0-t) (as a rule, the area under the concentration-time curve up to a stated or last time point) at 504 h was 43.9 ng·h/mL. For the same compound, in series [4], the CL/F (commonly the apparent clearance, not corrected for the fraction that reaches the circulation) was 5880 mL/min. The Drug metabolism result (with Liver microsome [5]; in the series with Liver microsome [6]; in the series with Liver microsome [7]; in [8]; in the series on Liver; in the series with Liver microsome [11]) was “metabolite_detected” each time. Also, the inhibition result in the series with Rattus norvegicus [9] and in the series with Rattus norvegicus [10] was “Active” in each case. For the same compound, the Km – broadly, the substrate concentration at which the rate is half of its maximum – worked out at 27 µM with CYP3A4 (Homo sapiens) [12] and 15 µM with CYP3A4 (Homo sapiens) [13]. Further, the Vmax/Km in the series with CYP3A4 (Homo sapiens) [14] is 0.09 µL/min. Further, the values for the maximum rate (Vmax) with CYP3A4 (Homo sapiens) [15], with CYP3A5 (Homo sapiens) and in the series with CYP3A4 (Homo sapiens) [16] were 1.41 pmol/min, 0.8 pmol/min and 2.7 pmol/min, respectively.
